# Shown are actives, neighbours in structure and some others; about 4.8% of the full set was active somewhere.
# ERa coact inh: ER-alpha (human) coactivator binding inhibition. actives 1.7% (n = 86,000). AID 629. P03372. TR-FRET ER-alpha LBD / SRC-1 peptide, estradiol-bound. inhibition, % at 25.6 µM; in the data active means inhibition above about 50%
# RORa activator: activators of human nuclear receptor RORA; CHO-K1 Gal4-RORA LBD luciferase reporter, luminescence; percent increase over mock-subtracted basal signal; P35398; actives 1.5% (n = 65,000); activation, % at 10 µM;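 active means activation above the mean of all tested compounds plus 3 SD, cut at about 49% in these data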
# ERb coact inh: blocks coactivator binding to human estrogen receptor beta; inhibition, % at 25.6 µM; actives 1.3% (n = 86,000); TR-FRET ER-beta LBD / SRC1-Cy5 peptide binding; receptor agonist-loaded with 1 µM estradiol; Q92731;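 active means compounds whose percent inhibition of the receptor-coactivator binding signal exceeds about 50% in the single-dose screen, limit read from the data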
# PTK2B oligo ant: antagonists of human Pyk2 oligomerization. Q293 cells, Pyk2 FERM NanoBiT luminescence; active compounds read low. z-score (the deposit names both 25 µM and 10 µM). actives 0.83% (n = 99,000);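 active means Z-score of -3 or lower, scaled per plate to the spread of control and sample wells; inactive means z-score above -3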;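 further: negative z-score means lost luminescence so less FERM oligomerization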
# SF-1 act: activates the human nuclear receptor SF-1. Q13285. CHO-K1 Gal4-SF-1 LBD luciferase reporter; % increase over DMSO SF-1-specific signal. activation, % at 10 µM. actives 1.9% (n = 65,000). AID 522;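 active means activation above the mean activation of all tested compounds plus 3 SD, cut at about 50% in these data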
#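 Test system: CHO-K1 cells with Gal4–hSF-1 LBD chimera plus Gal4-driven luciferase; Input: 4,000 cells/well; Compound: 10 µM only; Times: 20 h compound treatment, 37 °C; Measured by: steady-glow luciferase luminescence, read after 15 min reagent incubation; Measure: percent activation versus DMSO; Control set: DMSO and mock-transfected background; Replicates: one test per compound.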
# ERa coact pot: enhances coactivator binding to human estrogen receptor alpha. P03372. TR-FRET ERalpha-LBD/SRC-Cy5 coactivator binding, 2 h; 100 = basal binding, no effect. coactivator binding (% of control), % at 25.6 µM. actives 1.3% (n = 86,000); in the data active means activity above about 200%;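 further: binding measured in presence of low estradiol as agonist stimulus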
# A number is an active result; n = inactive; x = not tested or not shown; [ ] = remark or other dose.
SMILES,ERa coact inh,RORa activator,ERb coact inh,PTK2B oligo ant,SF-1 act,ERa coact pot
Cc1sc(NC(=O)CSc2nnc(C)c(=O)[nH]2)c(C#N)c1C,n,n,n,n,n,n
BrC(=C\c1ccccc1)/C=N/N1CCN(c2ccccn2)CC1,x,x,x,n,x,x
COC(=O)c1sccc1NC(=O)c1sccc1C,n,x,n,n,x,n
CC(=O)c1sc(NC(=O)c2ccco2)nc1-c1ccccc1,n,n,n,x,70,n
COc1cc(OC)cc(C(=O)N2CCC(n3c(C)nc4cc(F)ccc43)CC2)c1,n,n,n,n,n,n
O=C1CC(=C2c3ccccc3-c3ccccc32)C(=O)N1CCCCN1CCN(c2ccccc2)CC1,n,x,n,n,x,n
CCc1ccc(C(C(=O)NC2CCCCC2)N(C(=O)CNC(=O)c2ccco2)c2cccnc2)cc1 (configuration not stated),n,x,n,x,x,n
COc1ccc2cc(CN(CC3CCCO3)S(=O)(=O)c3ccccc3)c(=O)[nH]c2c1 (configuration not stated),n,x,n,n,x,n
O=C(Nc1nc(-c2nc3ccccc3s2)cs1)c1ccc(S(=O)(=O)N2CCOCC2)cc1,n,n,n,-3.6,n,n
Cc1cccc(CSc2nc3c(cc2C#N)CCC3)c1,n,x,68[fluorescence artefact?],n,x,n
Cc1ccc(NC(=O)CSc2nnc(Cn3c(=O)sc4ccccc43)n2C)cc1,n,n,n,x,n,n
Cn1c(SCC(=O)Nc2cccc(F)c2)nnc1-c1cc2ccccc2o1,n,n,n,n,n,688[fluorescence artefact?]
CN(C)c1cccc(C(=O)Nc2cccc(F)c2)c1,n,n,n,n,58,n
Cn1c(=O)c2c(nc(Br)n2CC(=O)c2cccs2)n(C)c1=O,n,x,n,n,x,n
Cc1nc2ccccc2c(=O)n1/N=C/c1c(O)ccc2oc3c(c12)CCCC3,80,n,n,n,n,n
O=C(CCl)NCc1c(Cl)cccc1-n1cccc1,x,x,x,n,x,x
CCOC(=O)C(C(=O)OCC)C(C(=O)OCC)N1CCOCC1 (configuration not stated),n,x,n,n,x,n
COc1cccc(-n2c(C)c(C(C)=O)c(C(C)=O)c2C)c1,n,n,n,n,n,n
Cc1nonc1NC(=O)Nc1cccnc1,n,n,n,n,n,n
CCc1ccc(-n2nc3ccc(NC(=O)c4ccc5c(c4)OCO5)cc3n2)cc1,n,x,n,n,x,362[fluorescence artefact?]
CCOC(=O)C1=C(N)N2C(=O)CSC2=C(C(=O)OC)C1,n,n,n,n,n,n
C1CN(CC23CC4CC(CC(C4)C2)C3)CCO1,n,x,n,n,x,n
O=C(Nc1ccc2ccccc2c1)c1cnccn1,n,57,n,n,n,n
O=C(Nc1cccc(F)c1)Nc1ccccn1,x,61,x,n,62,x
COc1ccc2nc(NCc3ccccc3)[nH]c2c1,n,51.7,n,n,n,n
SMILES,ERa coact inh,RORa activator,ERb coact inh,PTK2B oligo ant,SF-1 act,ERa coact pot
COC(=O)c1c(NC(=O)CC2SCC(C(=O)OC)NC2=O)sc2c1CCCC2 (configuration not stated),n,51.7,n,n,n,n
O=C(NC(c1ccccc1)c1ccccc1)C1CCCN(S(=O)(=O)c2cnc[nH]2)C1 (configuration not stated),n,n,n,x,n,n
CC(=O)c1ccc(NCC(=O)N2CCN(c3ccccc3)CC2)cc1,85,x,57,n,x,n
Cc1ccc(O)c(C(=O)c2cnc3c(c2)COc2ccc(C)cc2-3)c1,n,x,n,n,x,n
C=CCNC(=S)N/N=C/c1ccc(-c2cc(Cl)ccc2Cl)o1,x,x,x,-3.4,x,x
Cc1ccc(N(C)C(=O)N2CCN(S(=O)(=O)c3ccc4ccccc4c3)CC2)cc1,n,x,n,n,x,n
CCOc1ccc(NC(=O)CN(c2ccc(OC)cc2)S(C)(=O)=O)cc1,n,77,n,n,n,n
CCOC(=O)N1CCN(C(=S)Nc2cc(OC)c(OC)cc2C(=O)OC)CC1,x,x,x,n,x,x
COc1cc2c(cc1OC)C(C(=O)NCC1COc3ccccc3O1)C(c1cccnc1)N(C)C2=O (configuration not stated),n,n,n,x,n,n
COc1ccc(-c2nnc(SCC(=O)c3[nH]c(C)c(C(C)=O)c3C)o2)cc1,n,n,n,n,n,275
O=C(COC(=O)Cc1ccsc1)NCC1CCCCC1,x,x,x,n,x,x
COc1ccc(OC)c(C2/C(=C(/O)c3ccc(C)cc3)C(=O)C(=O)N2Cc2ccco2)c1 (configuration not stated),96[fluorescence artefact?],n,n,x,n,n
O=C1c2ccccc2NC(c2ccccn2)N1c1ccc(Cl)cc1 (configuration not stated),n,51,n,n,64,n
CC(C)N1C(=O)CC(Nc2ccc(N3CCOCC3)cc2)C1=O (configuration not stated),n,x,n,n,x,n
COc1ccc2nc(SCC(=O)N3CCN(c4ccc(F)cc4)CC3)c(C#N)cc2c1,n,x,n,n,x,481[fluorescence artefact?]
Cc1ccc(C(=O)CSc2ncn[nH]2)cc1,n,n,n,n,n,n
CC(=O)NS(=O)(=O)c1cccnc1Nc1ccc(Cl)cc1,x,x,x,n,x,x
CCOc1ccc2nc(N3CCC(C(=O)Nc4nnc(CC)s4)CC3)sc2c1,n,n,n,x,67,n
Cc1nc2cc(-c3ccccc3)nn2c(C)c1CCC(=O)NCc1ccco1,80[fluorescence artefact?],x,n,x,x,n
COc1ccc(-c2cc3ccccc3oc2=O)cc1NC(=O)c1ccc(Br)o1,66[fluorescence artefact?],n,n,n,n,231
CCn1c(SCC(=O)Nc2nccs2)nnc1-c1ccc(S(=O)(=O)N2CCCCC2)cc1,n,n,n,n,n,n
COc1cccc(C(c2sc3ncnn3c2O)N2CCN(C(=O)c3ccco3)CC2)c1 (configuration not stated),n,n,n,x,n,n
O=C(NCc1ccc(Cl)cc1)c1cc(-c2cccs2)on1,95,n,n,n,n,n
COc1ccccc1NC(=O)Cn1cnc2c1c(=O)n(C)c(=O)n2C,n,n,n,n,n,n
Cc1cc(SCC(=O)c2cc3ccccc3o2)nc2ccccc12,n,x,n,n,x,228[fluorescence artefact?]
SMILES,ERa coact inh,RORa activator,ERb coact inh,PTK2B oligo ant,SF-1 act,ERa coact pot
COc1ccc(S(=O)(=O)Nc2ccccc2)cc1OC,n,x,n,n,x,n
Cc1ccc(CCSc2ccc(C(C)C)cc2)cn1,x,x,x,n,x,x
Cc1nn(-c2cc(N3CCCCCC3)ccc2[N+](=O)[O-])c(=O)c2ccccc12,n,x,n,-4.1,x,n
Cc1ccc(S(=O)(=O)/N=C2/C=C(Sc3ncn[nH]3)C(=O)c3ccccc32)cc1,x,x,x,-3.2,x,x
CCn1cc(Br)c(C(=O)Nc2cccc(SC)c2)n1,n,n,n,n,50.3,n
O=C(Cc1ccccc1)Nc1cccc(N2CCCC2)c1,58[fluorescence artefact?],n,n,n,n,n
CCOc1ccc(N(CC(=O)Nc2ccc(OC)cc2)S(C)(=O)=O)cc1,n,61,n,n,n,n
COc1ccc(-n2c(SCCC#N)nnc2-c2cc(Cl)ccc2OC)cc1Cl,n,n,n,n,n,399[fluorescence artefact?]
